Laboratory results reported in the RNAGym collection of RNA variant scans (doi:10.1126/science.aae0568).
Variants at the floor of the assay were thinned out.

B1: tRNA (parent)
chain: GUUCCGUUGGCGUAAUGGUAACGCGUCUCCCUCCUAAGGAGAAGACUGCGGGUUCGAGUCCCGUACGGAACG

Variants of: B1
Experiment: yeast fitness relative to wild type (ratio to wild type); higher = fitter; tRNA-Arg(CCU), competitive growth, 37 C, YPD
How it was run: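 Amplicons of the tRNA-Arg(CCU) gene were sequenced, 100-nucleotide paired-end, from the start population and from each end population of a pooled yeast competition. The competition, in six parallel replicates, lasted 24 hours in YPD at 37°C. Fitness relative to wild type was calculated from changes in genotype frequencies. Genotypes had to have ≥ 100 starting reads, and estimates < 0.5 were set to 0.5.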

| Variant | yeast fitness |
| --- | --- |
| C5A U19C U26G A36C | 0.571 |
| C5G A21C A45U C46U | ≤ 0.5 |
| C5G A20G A42U | 0.66 |
| C5G C24G A45C A70U | ≤ 0.5 |
| C5G A21C A45G | 0.512 |
| C5G A15G U16A A20G U28A C30A C33A A36U G50A C66U | ≤ 0.5 |
| C5G A14C C30U C49U C61A | ≤ 0.5 |
| C5G A14U C60A | ≤ 0.5 |
| C5G C11A A15G G18A C30G U54C | ≤ 0.5 |
| C5G A21G U26C C27G G48C G67A | 0.531 |
| C5G A20G C22G C29G G63C A69U | 0.527 |
| C5G A70G | 0.848 |
| C5G C11A C29G C33U G50A | ≤ 0.5 |
| C5G A20G A40G G44A C46G A65C | ≤ 0.5 |
| C5G A14U G25A G48C C61A C62U | ≤ 0.5 |
| C5G A14G C27G | ≤ 0.5 |
| C5G C11U G25A | 0.787 |
| C5G A20U G51C | ≤ 0.5 |
| C5G A37U C49G | ≤ 0.5 |
| C5G C11U U19C G41C | 0.536 |
| C5G A14C G18A C49U | ≤ 0.5 |

| Variant | yeast fitness |
| --- | --- |
| C5G A45C | 0.85 |
| C5G C11U A42G C49U A69C A70G | ≤ 0.5 |
| C5G C11U A37C A57G | ≤ 0.5 |
| C5G A20U C46A A57U | ≤ 0.5 |
| C5G A65G | 1 |
| C5G A42G A69C | 0.568 |
| C5G A15C U28A G41C U64G | ≤ 0.5 |
| C5G A20C C31A | 0.55 |
| C5A U35G G41A G56A C66U | ≤ 0.5 |
| C5G A57G C66A | 0.564 |
| C5G C11G A14C U35G A45C U47C U64A | ≤ 0.5 |
| C5A U32C C60U C61G | ≤ 0.5 |
| C5G C22U C27U G41C A57C | 0.542 |
| C5G C22G C66U | ≤ 0.5 |
| C5G A20G C34A A40U | ≤ 0.5 |
| C5G C11U G17A A20C C49G | ≤ 0.5 |
| C5G A14G G63C | ≤ 0.5 |
| C5G A14U U16C G18A A21U A42G G68A | ≤ 0.5 |
| C5G A21C | 0.636 |
| C5A U28G | 0.609 |
| C5A U35G A69C | ≤ 0.5 |

| Variant | yeast fitness |
| --- | --- |
| C5G A69C A70G | 0.692 |
| C5G A20G A36C G50A G51A A69C | ≤ 0.5 |
| C5G C11A A15G G18A A42U | ≤ 0.5 |
| C5G A15G U16A A20G U28A C30A C33A A36U G63A A69C | ≤ 0.5 |
| C5G A15G U16A A20G U28A C30A C33A A36U A69C | 0.578 |
| C5G A15G U16A A20G U28A C30A C33A A36U A69U | ≤ 0.5 |
| C5G A43U A69U | 0.62 |
| C5A U28C C30U A36C A42G | ≤ 0.5 |
| C5G C22U A57G | ≤ 0.5 |
| C5G C22G C55G A70U | ≤ 0.5 |
| C5A U32C | 0.928 |
| C5A U32A | 0.784 |
| C5G C22A | 0.766 |
| C5G C22U | 0.72 |
| C5G C22G | 0.652 |
| C5G A20U A37G | ≤ 0.5 |
| C5G A14C A37G A69U | ≤ 0.5 |
| C5G A14U U16C G18C U32A C62U | ≤ 0.5 |
| C5G C11U G48C C49A A57C | ≤ 0.5 |
| C5G A14C G18A U19C A43G A45C C46U | ≤ 0.5 |
| C5G A14C A37G C46U G68C | ≤ 0.5 |

| Variant | yeast fitness |
| --- | --- |
| C5G A14C C31G | ≤ 0.5 |
| C5G A36U G52C G67U A69U | ≤ 0.5 |
| C5G C11U G25C G52U A70C | ≤ 0.5 |
| C5G A21C C24U C33U | ≤ 0.5 |
| C5A U35G G41A G56A A70C | 0.543 |
| C5G A21U C55U | 0.6 |
| C5A U35G G68C | ≤ 0.5 |
| C5G A15U C30A C31A C49U C66G | ≤ 0.5 |
| C5G C11G A15U A70U | ≤ 0.5 |
| C5G A15C C22A | 0.627 |
| C5G A37G C46G C61A | ≤ 0.5 |
| C5G A14U G38C G39C C61U | ≤ 0.5 |
| C5G C11U C30U A36C G58A G67C | ≤ 0.5 |
| C5G A15G U28C A45C | ≤ 0.5 |
| C5G C11U G67C | 0.699 |
| C5G C11A C22G A36U G63A | ≤ 0.5 |
| C5G A20C C31G A37U | 0.617 |
| C5G A21C A69C | ≤ 0.5 |
| C5G C11G U35G A42G G56C | ≤ 0.5 |
| C5G A15G A36G A43G G56A | ≤ 0.5 |
